# Columns and labels:
# CCRF-CEM [1] = assay: In vitro cytotoxicity against CCRF-CEM T lymphoblastoid cells; format: functional, Homo sapiens; design: concentration or dose not given beside the values
# Outline: (§1)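 Cells were grown for 72 h at a constant compound concentration of 10 µM, then counted. Growth inhibition is given relative to cell counts in control cultures grown in medium without compound. Lines: mouse L1210 and L929, human HeLaS3 and CCRF-CEM.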
# HeLa = assay: In vitro cytotoxicity against human cervix carcinoma HeLa S3 cells; format: functional; design: concentration or dose not given beside the values; outline: as §1
# HEL [2] = assay: Inhibition of Varicella-Zoster virus (VZV) YS strain induced cytopathicity in HEL cell line; format: functional, cell-based; conditions: Homo sapiens
# Outline: (§2)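 Inhibition of virus-induced cytopathicity in confluent cell cultures in 96-well plates inoculated with 100 CCID50 of virus; 1 CCID50 is the virus dose infecting 50% of cultures. EC50 is based on reduction of cytopathicity.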
# CCRF-CEM [3] = assay: Inhibition of Human immunodeficiency virus (HIV) -1 III B strain induced cytopathicity in CEM cell line; format: functional, cell-based
# Outline: (§3)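 CEM cells were infected with 100 CCID50 per mL of HIV-1 (IIIB) or HIV-2 (ROD). Cells were seeded into wells containing dilutions of compound and incubated 4 days at 37 °C. CEM giant cell formation was then examined microscopically.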
# E6SM [4] = assay: Inhibition of Herpes simplex virus-2 (G strain) induced cytopathicity in E6SM cell line; format: functional, cell-based; conditions: Homo sapiens; outline: as §2
# L1210 = assay: In vitro cytotoxicity against L1210 mouse leukemia cells; format: functional; design: concentration or dose not given beside the values; outline: as §1
# CCRF-CEM [5] = assay: Inhibition of Human immunodeficiency virus (HIV)-2 ROD strain induced cytopathicity in CEM cell line; format: functional, cell-based; outline: as §3
# L929 = assay: In vitro cytotoxicity against murine L929 cells; format: functional, Mus musculus; design: concentration or dose not given beside the values; outline: as §1
# E6SM [6] = assay: Inhibition of Herpes simplex virus-1, KOS strain induced cytopathicity in E6SM cell line; format: functional, cell-based; conditions: Homo sapiens; outline: as §2
# E6SM [7] = assay: Inhibition of thymidine kinase deficient Herpes simplex virus-1 VMW 1837 strain induced cytopathicity in E6SM cell line; format: functional, cell-based; conditions: Homo sapiens; outline: as §2
# HEL [8] = assay: Inhibition of Varicella-Zoster virus (VZV) OKA strain induced cytopathicity in HEL cell line; format: functional, cell-based; conditions: Homo sapiens; outline: as §2
# HEL [9] = assay: Inhibition of Thymidine kinase deficient (TK-) Varicella-Zoster virus (VZV) YS/R strain induced cytopathicity in HEL cell line; format: functional, cell-based; conditions: Homo sapiens; outline: as §2
# [10] = system: Moloney murine sarcoma virus; assay: Inhibition of moloney sarcoma virus (MSV) induced cytopathicity in C3H/3T3 embryo fibroblast cells; format: functional, organism-based
# Outline: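 C3H/3T3 murine embryo fibroblasts were seeded in 48-well plates and infected 24 h later with 80 focus-forming units of MSV. MSV stock was prepared from tumours in NMRI mice. Virus adsorbed for 10-120 min at 37 °C, then fresh medium with compound dilutions was added. Transformation was examined microscopically after 6 days.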
# Human alphaherpesvirus 3 = assay: Inhibition of Thymidine kinase deficient (TK-) Varicella-Zoster virus (VZV) 07/1 strain induced cytopathicity n HEL cell line; format: functional, organism-based; conditions: Human alphaherpesvirus 3, tk-07, HEL; outline: as §2
SMILES,Control (CCRF-CEM [1]),Control (HeLa),EC50 (HEL [2]),EC50 (CCRF-CEM [3]),EC50 (E6SM [4]),Control (L1210),EC50 (CCRF-CEM [5]),Control (L929),EC50 (E6SM [6]),EC50 (E6SM [7]),EC50 (HEL [8]),EC50 (HEL [9]),EC50 [10],EC50 (Human alphaherpesvirus 3)
Cc1cc(=O)n(CCOCP(=O)(O)O)c(N)n1,100%,83%,> 50 µg/mL,> 100 µg/mL,> 400 µg/mL,95%,> 100 µg/mL,81%,> 400 µg/mL,> 400 µg/mL,> 50 µg/mL,> 50 µg/mL,122 µg/mL,> 50 µg/mL
CN(C)c1cc(O)nc(N)n1,,,> 50 µg/mL,> 100 µg/mL,> 400 µg/mL,,> 100 µg/mL,,> 400 µg/mL,> 400 µg/mL,> 50 µg/mL,> 50 µg/mL,132 µg/mL,> 50 µg/mL
CC(C)OP(=O)(COCCOc1cc(N)ncn1)OC(C)C,,,> 50 µg/mL,> 20 µg/mL,> 400 µg/mL,,> 20 µg/mL,,> 400 µg/mL,> 400 µg/mL,> 50 µg/mL,> 50 µg/mL,,> 50 µg/mL
Nc1cc(O)nc(SCCOCP(=O)(O)O)n1,,,> 50 µg/mL,> 100 µg/mL,> 400 µg/mL,,> 100 µg/mL,,240 µg/mL,> 400 µg/mL,> 50 µg/mL,> 50 µg/mL,72 µg/mL,> 50 µg/mL
Nc1cc(O)ncn1,,,> 50 µg/mL,> 100 µg/mL,> 400 µg/mL,,> 100 µg/mL,,> 400 µg/mL,> 400 µg/mL,> 50 µg/mL,> 50 µg/mL,,> 50 µg/mL
CSc1nc(N)cc(OCCOCP(=O)(O)O)n1,87%,79%,> 50 µg/mL,51 µg/mL,> 80 µg/mL,96%,33 µg/mL,92%,> 80 µg/mL,> 80 µg/mL,> 50 µg/mL,> 50 µg/mL,> 40 µg/mL,> 50 µg/mL
Nc1nc(NC2CC2)cc(=O)n1CCOCP(=O)(O)O,,,> 50 µg/mL,> 100 µg/mL,> 16 µg/mL,,> 100 µg/mL,,> 16 µg/mL,> 16 µg/mL,> 50 µg/mL,> 50 µg/mL,,> 50 µg/mL
Nc1nc(O)cc(NC2CC2)n1,,,> 50 µg/mL,> 100 µg/mL,> 400 µg/mL,,> 100 µg/mL,,> 400 µg/mL,> 400 µg/mL,> 50 µg/mL,> 50 µg/mL,133 µg/mL,> 50 µg/mL
Cc1cc(OCCOCP(=O)(O)O)nc(N)n1,95%,87%,> 50 µg/mL,> 100 µg/mL,> 400 µg/mL,99%,> 100 µg/mL,85%,> 400 µg/mL,> 400 µg/mL,> 50 µg/mL,> 50 µg/mL,89 µg/mL,> 50 µg/mL
CN(C)c1cc(=O)n(CCOCP(=O)(O)O)c(N)n1,98%,92%,> 50 µg/mL,> 100 µg/mL,> 80 µg/mL,90%,> 100 µg/mL,99%,> 80 µg/mL,> 80 µg/mL,> 50 µg/mL,> 50 µg/mL,105 µg/mL,> 50 µg/mL
Nc1nc(OCCOCP(=O)(O)O)cc(OCCOCP(=O)(O)O)n1,109%,72%,> 50 µg/mL,57 µg/mL,> 400 µg/mL,77%,80 µg/mL,56%,240 µg/mL,240 µg/mL,50 µg/mL,> 50 µg/mL,43 µg/mL,> 50 µg/mL
CC(C)OP(=O)(COCCSc1cc(N)nc(N)n1)OC(C)C,,,> 50 µg/mL,47 µg/mL,> 400 µg/mL,,52 µg/mL,,> 400 µg/mL,> 400 µg/mL,> 50 µg/mL,> 50 µg/mL,,> 50 µg/mL
CN(C)c1cc(OCCOCP(=O)(O)O)nc(N)n1,104%,89%,> 50 µg/mL,> 100 µg/mL,> 400 µg/mL,88%,> 100 µg/mL,104%,> 400 µg/mL,> 400 µg/mL,> 50 µg/mL,> 50 µg/mL,133 µg/mL,> 50 µg/mL
Nc1ncnc2c1ncn2CCOCP(=O)(O)O [ADEFOVIR],,,10 µg/mL,1.8 µg/mL,7 µg/mL,,2.5 µg/mL,,7 µg/mL,7 µg/mL,10 µg/mL,10 µg/mL,0.25 µg/mL,10 µg/mL
Nc1cc(=O)n(CCOCP(=O)(O)O)cn1,86%,94%,> 50 µg/mL,> 100 µg/mL,> 400 µg/mL,98%,> 100 µg/mL,90%,> 400 µg/mL,> 400 µg/mL,> 50 µg/mL,> 50 µg/mL,138 µg/mL,> 50 µg/mL

# Source: ChEMBL document CHEMBL1135936, “6-[2-(Phosphonomethoxy)alkoxy]pyrimidines with antiviral activity” (J Med Chem, 2002)
